The structures appear in SMILES notation. Out of some 330,000 compounds screened, about 2,400 (0.73%) were called active. The sample holds actives, similar compounds and a random draw of the others, so the mix is not that of the screen. Values without a mark were called inactive. Rule for the calls: active = inhibition of at least 40% at 20 µM; inactive = the rest.

Experimental findings from PubChem BioAssay AID489030 (Sanford-Burnham Center for Chemical Genomics, 2010) are described below.

The assay deals with Apoptotic protease-activating factor 1 (Homo sapiens) (UniProt O14727). Description: inhibitors of human Apaf-1 apoptosome, primary screen, biochemical, DEVD-Rh110 fluorescence, uHTS (AID 489030).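 Note: plate controls were DMSO wells for no effect and DEVD-CHO caspase inhibitor wells for full effect.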 To be noted: reconstituted apoptosome caspase-3 activity, at 20 µM, hits give high values. Summed up: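 Material: reconstituted apoptosome with Apaf-1, cytochrome c, caspase-9, procaspase-3, dATP / Buffer or medium: pH 7.5 Hepes buffer with CHAPS, BSA, DTT / Also added: cytochrome c with DEVD-Rh110 / Schedule: compound with Apaf-1, dATP, procaspase-3 30 min, then 50 min reaction, room temperature / Technique: rhodamine 110 fluorescence at Ex 480/Em 540 nm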
Sequence of Apoptotic protease-activating factor 1 (Homo sapiens) (O14727 whole entry, looked up): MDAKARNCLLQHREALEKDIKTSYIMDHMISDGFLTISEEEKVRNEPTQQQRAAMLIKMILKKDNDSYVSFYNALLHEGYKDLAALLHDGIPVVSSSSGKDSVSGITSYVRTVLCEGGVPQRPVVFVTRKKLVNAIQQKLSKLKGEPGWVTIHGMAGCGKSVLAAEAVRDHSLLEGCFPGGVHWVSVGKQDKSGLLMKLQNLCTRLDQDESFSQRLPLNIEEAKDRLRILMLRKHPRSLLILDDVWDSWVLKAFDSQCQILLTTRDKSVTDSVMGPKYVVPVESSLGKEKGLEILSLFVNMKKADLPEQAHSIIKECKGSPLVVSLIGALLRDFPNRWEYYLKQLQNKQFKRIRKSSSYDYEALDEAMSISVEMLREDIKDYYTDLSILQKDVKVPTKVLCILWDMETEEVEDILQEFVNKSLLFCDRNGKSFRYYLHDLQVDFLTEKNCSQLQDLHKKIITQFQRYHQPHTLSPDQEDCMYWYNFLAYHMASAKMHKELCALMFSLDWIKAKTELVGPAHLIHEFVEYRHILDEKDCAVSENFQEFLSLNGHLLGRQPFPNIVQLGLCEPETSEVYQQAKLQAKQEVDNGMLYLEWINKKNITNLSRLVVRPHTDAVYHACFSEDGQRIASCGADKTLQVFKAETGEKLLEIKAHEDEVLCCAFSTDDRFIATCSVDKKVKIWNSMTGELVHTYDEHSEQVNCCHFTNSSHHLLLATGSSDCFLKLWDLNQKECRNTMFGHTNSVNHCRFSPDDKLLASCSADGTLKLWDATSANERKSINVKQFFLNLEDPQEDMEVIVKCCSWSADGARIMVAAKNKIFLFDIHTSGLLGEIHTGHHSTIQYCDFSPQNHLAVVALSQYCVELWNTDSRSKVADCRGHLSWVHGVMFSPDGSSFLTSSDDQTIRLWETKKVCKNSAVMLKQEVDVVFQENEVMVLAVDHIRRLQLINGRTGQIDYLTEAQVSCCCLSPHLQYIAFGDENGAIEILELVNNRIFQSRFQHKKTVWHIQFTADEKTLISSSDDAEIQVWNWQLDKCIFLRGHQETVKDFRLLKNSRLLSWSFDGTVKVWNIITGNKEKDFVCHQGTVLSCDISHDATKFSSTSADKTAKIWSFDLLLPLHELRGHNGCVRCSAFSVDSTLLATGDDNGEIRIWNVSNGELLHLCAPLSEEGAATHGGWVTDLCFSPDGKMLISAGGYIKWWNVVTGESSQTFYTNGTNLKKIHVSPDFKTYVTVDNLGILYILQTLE
Consider `CC(=O)OC(COc1ccc(F)cc1)Cn1cnc2ccccc21` (stereo not drawn), for which the inhibition was 17.3%.
Consider `c1ccc(-c2cc(N3CCCCC3)c3ccccc3n2)cc1`, for which the inhibition was -0.639%.
`CC(C)(C)NC(=O)CSC(=Nc1ccccc1F)NC#N`: the inhibition was -0.507%.
To `O=C(N/N=C\c1cc(Br)c(Br)o1)C1COc2ccccc2O1` (stereo not drawn) belongs 6.95%.
To `CCCCn1c(N)c(N(CCOC)C(=O)c2cccc(OCc3ccccc3)c2)c(=O)[nH]c1=O` belongs 0.864%.
The same measure for `CCN1C(=O)c2cccc3c(N)ccc1c23`: 97.1% (active).
For `COc1ccc(-n2nnnc2SCC(=O)c2ccc(OC)c(OC)c2)cc1`, the inhibition is 1%.
With `Cn1cncc1C#Cc1c(-c2ccsc2)sc2ccccc12`, the inhibition is 33.5%.
As to `CC(C)c1nc(SCC(=O)Nc2cccc(C(=O)O)c2)c2c3c(sc2n1)CCCC3`, the inhibition was 7.92%.
Turning to `COc1cccc(C(=O)NCCS(=O)(=O)NCC2CCCO2)c1` (stereo not drawn), the inhibition was -2.68%.
For the compound `Cc1ccc(S(=O)(=O)N2CCN(C(=O)N3CCOCC3)CC2)c(C)c1`, the inhibition is -7.82%.
On to `Cc1[nH]n(-c2ccccc2)c(=O)c1/C=N/NC(=O)c1ccoc1C`, for which the inhibition was 61.5% (active).
Regarding `COC(=O)c1ccccc1NC(=O)CN(Cc1ccc(Cl)cc1)S(C)(=O)=O`, the inhibition was -4.4%.
The same measure for `Cc1ccc(S(=O)(=O)c2c(N)n(C)c3nc4ccccc4nc23)cc1`: -405%; for `Cc1ccc(-n2[nH]c(C)c(/C=N/NC(=O)c3cccc([N+](=O)[O-])c3)c2=O)cc1C`: 25.4%.
To `C#CCOCCOCCOCCNc1nc(N2CCN(C(=O)CCCCCCCCCCNC(=O)[C@H]([C@@H](C)CC)n3cc(CCCCN=C(N)N)nn3)CC2)nc(N2CCN(C(=O)CCCCCCCCCCNC(=O)[C@H](CO)n3cc(CCCSC)nn3)CC2)n1` belongs 59.2% (active).
`COc1cccc(S(=O)(=O)NCc2ccc(C(=O)NCc3ccccn3)cc2)c1`: the inhibition was 4.94%.
The same measure for `CCOc1c2ccc(C(=O)NC3CCCc4ccccc43)cc2nn1CC` (stereo not drawn): 5.11%; for `CN(C)c1ccc(/C=N/Nc2cc(N3CCOCC3)nc(N3CCOCC3)n2)cc1`: 1.31%; for `CCCCc1nnc(NC(=O)CSc2nc(N)cc(=O)[nH]2)s1`: 20.3%.
With `COCCc1nn2c(=O)cc(COC(=O)c3cc(OC)c(OC)c(OC)c3)nc2s1`, the inhibition is -4.08%.
In the case of `Cc1ccc(-c2ccc(/C=N/NC(=O)CN3CCOCC3)o2)cc1[N+](=O)[O-]`, the inhibition is 73.9% (active).
Consider `C[C@@H](C(=O)N1CCNCC1)n1cc(CCC(=O)O)nn1`, for which the inhibition was 5.94%.
